b-catenin transl: modulators of beta-catenin nuclear translocation, primary screen, imaging, HeLa cells, immunofluorescence, high-content; actives 0.3% (n = 190,000); AID 1665, 2009; nuclear translocation activity, % at 5 µM;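 active means nuclear translocation activity above 50% at 5 µM, with a well cell count of 50 or more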;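 further: per-cell ratio of nuclear to cytoplasmic median beta-catenin stain intensity; plate controls were DMSO negative control for no effect and GSK-3 inhibitor IX positive control for full effect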
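System: Human HeLa cells, endogenous beta-catenin | Compound dosing: 5 µM primary, 0.02–20 µM confirmation | Timing: 24 h compound exposure at 37°C, 5% CO2 | Measured by: Fluorescence imaging of beta-catenin antibody stain plus DAPI | Read-out basis: % activation of per-cell nuclear versus cytoplasmic median beta-catenin signal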
ABCB1 block: ABCB1 efflux pump inhibitors, primary screen, cell-based, multiplex, flow cytometry, ABCG2 counter-screen; inhibition, % at 6.6 µM; AID 1326, 2008; ATP-dependent translocase ABCB1 (Homo sapiens), P08183; CCRF-Adr cells, JC-1 efflux; actives 0.067% (n = 190,000); in the data active means inhibition above about 40%;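 further: 0% = vehicle and 100% = reference inhibitor; higher value means more JC-1 retained so stronger ABCB1 efflux block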
MT stabilize HCS: microtubule stabilizers in HeLa cells, primary screen, imaging, high-content imaging | AID 2205, 2009 | HeLa tubulin immunostaining HCS, 24 h; share of cells brighter than vehicle mean+2SD | % tubulin-high responders, % at 10 µM | actives 0.83% (n = 200,000);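 active means plate Z-score above 3 for both tubulin-high and condensed-nucleus cell shares, with cell loss under 80%, at 10 µM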;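 further: anti alpha tubulin signal scored within the nucleus-defined area of each cell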
PKD1 kinase inh: inhibitors of human PKD1 kinase, biochemical, fluorescence polarization | Serine/threonine-protein kinase D1 (Homo sapiens), Q15139 | inhibition, % (concentration not given with the values) | actives 0.056% (n = 200,000) | PKD1 kinase fluorescence polarization assay; in the data active means inhibition above about 50%
ABCG2 block: ABCG2 efflux pump inhibitors, primary screen, multiplex with ABCB1, IgMXP3 cells, flow cytometry | Broad substrate specificity ATP-binding cassette transporter ABCG2 (Homo sapiens), Q9UNQ0 | JC-1 efflux | inhibition, % at 6.6 µM | actives 0.1% (n = 190,000);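 active means inhibition above 80%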;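 further: 0% = DMSO and 100% = nicardipine control wells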
Target sequence (Q9UNQ0 whole entry, looked up): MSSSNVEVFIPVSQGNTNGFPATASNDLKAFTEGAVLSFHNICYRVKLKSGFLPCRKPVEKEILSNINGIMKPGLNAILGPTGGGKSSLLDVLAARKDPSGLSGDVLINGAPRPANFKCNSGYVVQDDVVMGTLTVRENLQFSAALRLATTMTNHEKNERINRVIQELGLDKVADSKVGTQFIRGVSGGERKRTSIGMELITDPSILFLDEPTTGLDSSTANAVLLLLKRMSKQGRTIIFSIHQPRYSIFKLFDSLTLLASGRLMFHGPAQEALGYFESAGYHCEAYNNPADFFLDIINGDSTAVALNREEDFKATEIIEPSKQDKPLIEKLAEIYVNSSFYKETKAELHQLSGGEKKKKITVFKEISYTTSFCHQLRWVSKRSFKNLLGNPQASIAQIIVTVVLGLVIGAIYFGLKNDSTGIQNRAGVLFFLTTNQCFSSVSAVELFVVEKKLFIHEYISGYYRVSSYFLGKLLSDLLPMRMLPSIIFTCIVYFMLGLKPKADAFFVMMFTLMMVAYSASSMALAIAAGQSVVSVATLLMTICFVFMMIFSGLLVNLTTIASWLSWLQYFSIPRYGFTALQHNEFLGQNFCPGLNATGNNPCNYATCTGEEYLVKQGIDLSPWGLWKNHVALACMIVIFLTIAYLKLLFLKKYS
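Test system: ABCG2 IgMXP3 and barcoded ABCB1 CCRF-Adr cell mix; Schedule: cells with compound and JC-1, 10 min at 25 °C, rotating, no wash; Technique: flow cytometry of retained JC-1 fluorescence; Measure: % inhibition of efflux relative to nicardipine and DMSO; Controls: nicardipine high and DMSO low controls.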
Active calls of the source: *; nt = no result given. Most compounds without a hit are left out; they make up all but 1% or so of the library.

SMILES | b-catenin transl | ABCB1 block | MT stabilize HCS | PKD1 kinase inh | ABCG2 block
Cc1cccc(-c2nnc3sc(-c4ccccc4)nn23)c1 | -5 | 1 | 4 | 5 | 30
Cc1c(C(=O)N2CCOCC2)[nH]c2c1C(=O)CC(c1ccccc1Cl)C2 (configuration not stated) | nt | 0 | 41* | -3 | 6
CCc1ccccc1NC(=S)/N=C(\N)Nc1nc(C)c2cc(C)ccc2n1 | 10 | 0 | 23* | -7 | -6
Clc1cccc(Cl)c1COc1ccccc1CNn1cnnc1 | 3 | 1 | 22* | -3 | 5
COc1ccc(/C=N/n2cnnc2)cc1Cn1nc(C)c([N+](=O)[O-])c1C | 1 | 0 | 3 | -2 | -3
O=C(NCCCN1CCOCC1)C(=O)N/N=C/c1c2ccccc2cc2ccccc12 | 5 | 0 | 22* | 2 | 0
COc1ccc(N2CCc3c(C)nc4c(OC)cc(OC)cc4c32)cc1 | 0 | 6 | 3 | 1 | 5
OC(CNCc1ccc(-c2ccccc2)cc1)c1ccccc1 (configuration not stated) | 68* | 3 | 3 | -6 | 6
CC(=O)OCC1OC(Nc2cccc(C)c2)C(OC(C)=O)C(OC(C)=O)C1OC(C)=O (configuration not stated) | -1 | 0 | 3 | -6 | 2
C=CCOc1ccc(C2C(C#N)=C(N)N(Nc3ccccc3)C3=C2C(=O)CC(C)(C)C3)cc1OC (configuration not stated) | 2 | 1 | 32* | 7 | 4
COc1ccc(-c2cc(=Nc3c(C)n(C)n(-c4ccccc4)c3=O)c3ccccc3o2)cc1 | 2 | 2 | 6 | 3 | 12
Cc1ccc(S(=O)(=O)NN=C2C3CC4CC(C3)CC2C4)cc1[N+](=O)[O-] | -1 | 1 | 3 | -9 | 54
CCOC(=O)C1=C(C)NC2=C(C(=O)OC2)C1c1ccccc1 (configuration not stated) | 81* | 0 | 28 | 2 | 1
O=C(Nc1ccc(NC(=S)NC(=O)c2cccs2)cc1)c1ccccc1 | -1 | 0 | 2 | -2 | -3
Cc1ccc(/C=C2/CCc3c([nH]c4ccccc34)C2=O)cc1 | 0 | 0 | 2 | 2 | 3
O=C(N1CCOCC1)N1CCN(C(=O)N2CCOCC2)CC1 | nt | nt | 3 | 0 | nt
Cc1cc2c(cc1C)C(c1cc(Br)ccc1F)CC(=O)N2 (configuration not stated) | 23 | 0 | 27* | 2 | 0
Cc1cccc(Nc2c3c(nc4ncnn24)CCC3)c1 | 1 | 0 | 4 | -9 | 1
Cc1c(C(=O)N/N=C/c2ccccc2)[nH]c2ccc(Cl)cc12 | 56* | 11 | 13 | 1 | 45
OC(CNCc1cccc(Br)c1)c1ccccc1 (configuration not stated) | 0 | 0 | 2 | -3 | 1
CC(C)COc1ccc(-c2nn(-c3ccccc3)cc2C(=O)Nc2nccs2)cc1 | -9 | 1 | 1 | 7 | 1
O=C1CN(C(=O)CSc2nc(-c3ccc(Cl)cc3)cs2)c2ccccc2N1 | 0 | 1 | 8 | 1 | 10
Cc1cccc(CCNC(=O)C2CCN(S(=O)(=O)c3ccccc3)CC2)c1 | -1 | 0 | 2 | 6 | 2
CCCc1nn(-c2cc(Cl)ccc2OC)c2c1C(=O)CC(C)(C)C2 | nt | 1 | 12* | -5 | 2
Cc1ccc(OCCNC(=O)C(=O)NCc2ccco2)cc1 | 38 | 0 | 17* | -5 | 2
Cc1ccc(S(=O)(=O)N(CC(=O)N=Nc2c(O)[nH]c3ccccc23)c2ccc(C)c(C)c2)cc1 | 18 | -1 | 20* | -3 | -4
CCCc1[nH]n(-c2ccc(F)cc2)c(=O)c1C=Nc1ccc(C)cc1 | 0 | 0 | 3 | -9 | 9
COc1cccc(NC(=O)CN(c2ccc([N+](=O)[O-])cc2)S(=O)(=O)c2ccccc2)c1 | 7 | 2 | 2 | -1 | 13
O=C(/C=C/c1ccccc1)Nc1ccc(Cl)cn1 | 3 | -1 | 25* | 0 | 7
